In brackets after ≈: the same amount, converted by molar mass. Activity calls are given as the source filed them. No cut-off for these calls is given here.
How the values were obtained:
Pseudomonas aeruginosa [1] = test: Antibacterial activity against Pseudomonas aeruginosa ATCC 27853 after 24 to 48 hrs by agar well diffusion method; type: functional
In short: (§1)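 Mueller Hinton agar plates spread with bacteria (10⁶ cells/ml). Wells were filled with 50 µl of compound and incubated at 37 °C for 24–48 h. The inhibition zone diameter (mm) was measured with a transparent scale. Amoxicillin 5.0 mg/ml at 50 µl/well served as the positive control.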

Staphylococcus aureus [2] = test: Antibacterial activity against Staphylococcus aureus ATCC 25923 after 24 hrs by agar well diffusion method; type: functional; settings: ATCC 25923, 24 h
Staphylococcus aureus [3] = test: Antibacterial activity against Staphylococcus aureus ATCC 25923 after 24 to 48 hrs by agar well diffusion method; type: functional; in short: as §1
Bacillus spizizenii [4] = test: Antibacterial activity against Bacillus subtilis ATCC 6633 after 24 hrs by agar well diffusion method; type: functional; settings: ATCC 6633, 24 h
Escherichia coli [5] = test: Antibacterial activity against Escherichia coli ATCC 25922 after 24 hrs by agar well diffusion method; type: functional; settings: ATCC 25922, 24 h
Pseudomonas aeruginosa [6] = test: Antibacterial activity against Pseudomonas aeruginosa ATCC 27853 after 24 hrs by agar well diffusion method; type: functional; settings: ATCC 27853, 24 h
Escherichia coli [7] = test: Antibacterial activity against Escherichia coli ATCC 25922 after 24 to 48 hrs by agar well diffusion method; type: functional; in short: as §1
Bacillus spizizenii [8] = test: Antibacterial activity against Bacillus subtilis ATCC 6633 after 24 to 48 hrs by agar well diffusion method; type: functional; in short: as §1
[9] = system: Bifidobacterium longum subsp. infantis; test: Inhibition of beta-lactamase in Bifidobacterium infantis assessed as potentiation of amoxicillin induced antibacterial activity by measuring amoxicillin MIC after 24 hrs by agar well diffusion method (reference value: 1.5 ug/ml)
In short: (§2)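 Amoxicillin (1.0 µg/ml) was combined with test compound and diluted to 100, 80, 60, 40, 10 and 5%. The mixtures were serially diluted in sterile water, and 100 µl was added to 900 µl nutrient broth. Tubes were inoculated with 10 µl of 10⁵ cells/ml and held 24 h at 37±1 °C. Growth/no growth was scored visually. Controls were bacteria in broth alone and sterile broth alone.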

[10] = target: Beta-lactamase (Escherichia coli) (UniProt Q53TY8); test: Binding affinity to Escherichia coli beta-lactamase in phosphate buffer at pH 7.4 at 6 10^-5M by CD spectral analysis
In short: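 Successive additions of compound (6 × 10^-5 M) were made to 1.0 mL β-lactamase in phosphate buffer pH 7.4. CD spectra were recorded at 25 °C over 200–700 nm, scan speed 50 nm/min, bandwidth 1 nm.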

[11] = target: Beta-lactamase (Pseudomonas aeruginosa) (UniProt Q79MP6); test: Inhibition of beta-lactamase in Pseudomonas aeruginosa ATCC 27853 assessed as potentiation of amoxicillin induced antibacterial activity at 10 to 100% amoxicillin to compound dilution after 24 hrs by agar well diffusion method; in short: as §2
[12] = system: Escherichia coli ATCC 25922; test: Inhibition of beta-lactamase in Escherichia coli ATCC 25922 assessed as potentiation of amoxicillin induced antibacterial activity at 5% amoxicillin to compound dilution after 24 hrs by agar well diffusion method; in short: as §2
[13] = target: Beta-lactamase (Staphylococcus aureus) (UniProt P00807); test: Inhibition of beta-lactamase in Staphylococcus aureus ATCC 25923 assessed as potentiation of amoxicillin induced antibacterial activity by measuring amoxicillin MIC after 24 hrs by agar well diffusion method (reference value: 1.5 ug/ml); in short: as §2
[14] = target: Beta-lactamase (Pseudomonas aeruginosa) (UniProt Q8RL90); test: Inhibition of beta-lactamase in Pseudomonas aeruginosa ATCC 27853 assessed as potentiation of amoxicillin induced antibacterial activity after 24 hrs by agar well diffusion method; in short: as §2
Bifidobacterium longum = test: Antibacterial activity against Bifidobacterium infantis after 24 hrs by agar well diffusion method; type: functional, Bifidobacterium longum subsp. infantis
[15] = target: Beta-lactamase (Pseudomonas aeruginosa) (UniProt Q8RL90); test: Inhibition of beta-lactamase in Pseudomonas aeruginosa ATCC 27853 assessed as potentiation of amoxicillin induced antibacterial activity at 5% amoxicillin to compound dilution after 24 hrs by agar well diffusion method; in short: as §2
[16] = target: Beta-lactamase (Staphylococcus aureus) (UniProt P00807); test: Inhibition of beta-lactamase in Staphylococcus aureus ATCC 25923 assessed as potentiation of amoxicillin induced antibacterial activity at 10 to 100% amoxicillin to compound dilution after 24 hrs by agar well diffusion method; in short: as §2
[17] = target: Beta-lactamase (Escherichia coli) (UniProt Q53TY8); test: Binding affinity to Escherichia coli beta-lactamase in phosphate buffer at pH 7.4 at 6 10^-5M after 3 mins by UV-vis spectroscopic analysis
In short: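 Compound at 6 × 10^-5 M in 0.01 M phosphate buffer pH 7.4 was titrated with 10 µl aliquots of 1 × 10^-6 M β-lactamase. Absorbance spectra were recorded at 200–700 nm after 3 min equilibration per addition, continuing until no further change (saturation).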

[18] = target: Beta-lactamase (Pseudomonas aeruginosa) (UniProt Q79MP6); test: Inhibition of beta-lactamase in Pseudomonas aeruginosa ATCC 27853 assessed as potentiation of amoxicillin induced antibacterial activity by measuring amoxicillin MIC after 24 hrs by agar well diffusion method (reference value: 1 ug/ml); in short: as §2
[19] = system: Bifidobacterium longum subsp. infantis; test: Inhibition of beta-lactamase in Bifidobacterium infantis assessed as potentiation of amoxicillin induced antibacterial activity after 24 hrs by agar well diffusion method; in short: as §2
[20] = target: Beta-lactamase (Escherichia coli) (UniProt Q53TY8); test: Binding affinity to Escherichia coli beta-lactamase assessed as chemical shift in phosphate buffer at pH 7.4 after 60 mins by NMR analysis
[21] = system: Bifidobacterium longum subsp. infantis; test: Inhibition of beta-lactamase in Bifidobacterium infantis assessed as potentiation of amoxicillin induced antibacterial activity at 5% amoxicillin to compound dilution after 24 hrs by agar well diffusion method; in short: as §2
[22] = system: Bifidobacterium longum subsp. infantis; test: Inhibition of beta-lactamase in Bifidobacterium infantis assessed as potentiation of amoxicillin induced antibacterial activity at 10 to 100% amoxicillin to compound dilution after 24 hrs by agar well diffusion method; in short: as §2
[23] = system: Escherichia coli ATCC 25922; test: Inhibition of beta-lactamase in Escherichia coli ATCC 25922 assessed as potentiation of amoxicillin induced antibacterial activity by measuring amoxicillin MIC after 24 hrs by agar well diffusion method (reference value: 1.5 ug/ml); in short: as §2
[24] = target: Beta-lactamase (Escherichia coli) (UniProt Q53TY8); test: Binding affinity to Escherichia coli beta-lactamase in phosphate buffer at pH 7.4 at 6 10^-5M after 3 mins by fluorescence titration analysis
In short: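 Fixed compound concentration in phosphate buffer pH 7.4, titrated with 10 µl additions of 1 × 10^-6 M β-lactamase. Excitation was 280 or 290 nm depending on compound, with emission scanned 300–600 nm and slits 5–10 nm. Readings followed 3 min equilibration per addition in a 1 cm quartz cell, continuing to saturation.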

[25] = target: Beta-lactamase (Staphylococcus aureus) (UniProt P00807); test: Inhibition of beta-lactamase in Staphylococcus aureus ATCC 25923 assessed as potentiation of amoxicillin induced antibacterial activity at 5% amoxicillin to compound dilution after 24 hrs by agar well diffusion method; in short: as §2
[26] = system: Escherichia coli ATCC 25922; test: Inhibition of beta-lactamase in Escherichia coli ATCC 25922 assessed as potentiation of amoxicillin induced antibacterial activity after 24 hrs by agar well diffusion method; in short: as §2
[27] = target: Beta-lactamase (Staphylococcus aureus) (UniProt P00807); test: Inhibition of beta-lactamase in Staphylococcus aureus ATCC 25923 assessed as potentiation of amoxicillin induced antibacterial activity after 24 hrs by agar well diffusion method; in short: as §2
[28] = system: Escherichia coli ATCC 25922; test: Inhibition of beta-lactamase in Escherichia coli ATCC 25922 assessed as potentiation of amoxicillin induced antibacterial activity at 10 to 100% amoxicillin to compound dilution after 24 hrs by agar well diffusion method; in short: as §2

CN(C)c1ncc(/C=C(\C#N)c2nc3ccccc3[nH]2)cn1
inhibition zone (IZ) (Pseudomonas aeruginosa [1]): 30 mm
MIC (Staphylococcus aureus [2]): 11.1 µg/mL (≈ 38.2 µM)
inhibition zone (IZ) (Staphylococcus aureus [3]): 30 mm
MIC (Bacillus spizizenii [4]): 20 µg/mL (≈ 68.9 µM)
MIC (Escherichia coli [5]): 14.3 µg/mL (≈ 49.3 µM)
MIC (Pseudomonas aeruginosa [6]): 11.1 µg/mL (≈ 38.2 µM)
inhibition zone (IZ) (Escherichia coli [7]): 50 mm
inhibition zone (IZ) (Bacillus spizizenii [8]): 39 mm

N#C/C(=C\c1cnc(Nc2ccc(Cl)cc2)nc1)c1nc2ccccc2s1
inhibition zone (IZ) (Pseudomonas aeruginosa [1]): 30 mm
MIC (Staphylococcus aureus [2]): 11.1 µg/mL (≈ 28.5 µM)
inhibition zone (IZ) (Staphylococcus aureus [3]): 30 mm
MIC (Bacillus spizizenii [4]): 20 µg/mL (≈ 51.3 µM)
MIC (Escherichia coli [5]): 11.1 µg/mL (≈ 28.5 µM)
MIC (Pseudomonas aeruginosa [6]): 11.1 µg/mL (≈ 28.5 µM)
inhibition zone (IZ) (Escherichia coli [7]): 40 mm
inhibition zone (IZ) (Bacillus spizizenii [8]): 35 mm

CN(C)c1ncc(/C=C(\C#N)c2nc3ccccc3s2)cn1
inhibition zone (IZ) (Pseudomonas aeruginosa [1]): 32 mm
MIC (Staphylococcus aureus [2]): 35.8 µg/mL (≈ 116 µM)
inhibition zone (IZ) (Staphylococcus aureus [3]): 35 mm
MIC (Bacillus spizizenii [4]): 50 µg/mL (≈ 163 µM)
MIC (Escherichia coli [5]): 50 µg/mL (≈ 163 µM)
MIC (Pseudomonas aeruginosa [6]): 35.8 µg/mL (≈ 116 µM)
inhibition zone (IZ) (Escherichia coli [7]): 52 mm
inhibition zone (IZ) (Bacillus spizizenii [8]): 45 mm

N#C/C(=C\c1cnc(Nc2ccc(Cl)cc2)nc1)c1nc2ccccc2[nH]1
MIC [9]: 0.9 µg/mL
Activity [10]: Active
inhibition [11]: Active
inhibition zone (IZ) (Pseudomonas aeruginosa [1]): 28 mm
inhibition [12]: inactive
MIC [13]: 0.9 µg/mL
fractional inhibitory concentration index (FICI) [14]: 0.2
MIC (Bifidobacterium longum): 9 µg/mL (≈ 24.1 µM)
MIC (Staphylococcus aureus [2]): 9 µg/mL (≈ 24.1 µM)
inhibition [15]: inactive
inhibition [16]: Active
inhibition zone (IZ) (Staphylococcus aureus [3]): 32 mm
MIC (Bacillus spizizenii [4]): 13 µg/mL (≈ 34.9 µM)
Activity [17]: Active
MIC [18]: 1.3 µg/mL
fractional inhibitory concentration index (FICI) [19]: 0.2
Activity [20]: Active
inhibition [21]: inactive
inhibition [22]: Active
MIC [23]: 0.9 µg/mL
Activity [24]: Active
MIC (Escherichia coli [5]): 9 µg/mL (≈ 24.1 µM)
MIC (Pseudomonas aeruginosa [6]): 9 µg/mL (≈ 24.1 µM)
inhibition [25]: inactive
inhibition zone (IZ) (Escherichia coli [7]): 40 mm
fractional inhibitory concentration index (FICI) [26]: 0.2
fractional inhibitory concentration index (FICI) [27]: 0.2
inhibition zone (IZ) (Bacillus spizizenii [8]): 40 mm
inhibition [28]: Active

N#C/C(=C\c1cnc(N2CCOCC2)nc1)c1nc2ccccc2[nH]1
inhibition zone (IZ) (Pseudomonas aeruginosa [1]): 35 mm
MIC (Staphylococcus aureus [2]): 27.8 µg/mL (≈ 83.6 µM)
inhibition zone (IZ) (Staphylococcus aureus [3]): 35 mm
MIC (Bacillus spizizenii [4]): 27.8 µg/mL (≈ 83.6 µM)
MIC (Escherichia coli [5]): 27.8 µg/mL (≈ 83.6 µM)
MIC (Pseudomonas aeruginosa [6]): 27.8 µg/mL (≈ 83.6 µM)
inhibition zone (IZ) (Escherichia coli [7]): 40 mm
inhibition zone (IZ) (Bacillus spizizenii [8]): 39 mm

N#C/C(=C\c1cnc(NCc2ccccc2)nc1)c1nc2ccccc2s1
inhibition zone (IZ) (Pseudomonas aeruginosa [1]): 35 mm
MIC (Staphylococcus aureus [2]): 18.3 µg/mL (≈ 49.5 µM)
inhibition zone (IZ) (Staphylococcus aureus [3]): 35 mm
MIC (Bacillus spizizenii [4]): 18.3 µg/mL (≈ 49.5 µM)
MIC (Escherichia coli [5]): 18.3 µg/mL (≈ 49.5 µM)
MIC (Pseudomonas aeruginosa [6]): 18.3 µg/mL (≈ 49.5 µM)
inhibition zone (IZ) (Escherichia coli [7]): 50 mm
inhibition zone (IZ) (Bacillus spizizenii [8]): 39 mm

N#C/C(=C\c1cnc(N2CCOCC2)nc1)c1nc2ccccc2s1
inhibition zone (IZ) (Pseudomonas aeruginosa [1]): 30 mm
MIC (Staphylococcus aureus [2]): 27.8 µg/mL (≈ 79.6 µM)
inhibition zone (IZ) (Staphylococcus aureus [3]): 32 mm
MIC (Bacillus spizizenii [4]): 50 µg/mL (≈ 143 µM)
MIC (Escherichia coli [5]): 35.8 µg/mL (≈ 102 µM)
MIC (Pseudomonas aeruginosa [6]): 35.8 µg/mL (≈ 102 µM)
inhibition zone (IZ) (Escherichia coli [7]): 40 mm
inhibition zone (IZ) (Bacillus spizizenii [8]): 39 mm

N#C/C(=C\c1cnc(NCc2ccccc2)nc1)c1nc2ccccc2[nH]1
inhibition zone (IZ) (Pseudomonas aeruginosa [1]): 30 mm
MIC (Staphylococcus aureus [2]): 18 µg/mL (≈ 51.1 µM)
inhibition zone (IZ) (Staphylococcus aureus [3]): 35 mm
MIC (Bacillus spizizenii [4]): 25 µg/mL (≈ 70.9 µM)
MIC (Escherichia coli [5]): 18 µg/mL (≈ 51.1 µM)
MIC (Pseudomonas aeruginosa [6]): 18 µg/mL (≈ 51.1 µM)
inhibition zone (IZ) (Escherichia coli [7]): 45 mm
inhibition zone (IZ) (Bacillus spizizenii [8]): 40 mm

CC1(C)S[C@@H]2[C@H](NC(=O)[C@H](N)c3ccc(O)cc3)C(=O)N2[C@H]1C(=O)O [AMOXICILLIN]
inhibition zone (IZ) (Pseudomonas aeruginosa [1]): 24 mm
MIC (Bifidobacterium longum): 1.5 µg/mL (≈ 4.1 µM)
MIC (Staphylococcus aureus [2]): 1.5 µg/mL (≈ 4.1 µM)
inhibition zone (IZ) (Staphylococcus aureus [3]): 25 mm
MIC (Bacillus spizizenii [4]): 1.5 µg/mL (≈ 4.1 µM)
MIC (Escherichia coli [5]): 1.5 µg/mL (≈ 4.1 µM)
MIC (Pseudomonas aeruginosa [6]): 1 µg/mL (≈ 2.74 µM)
inhibition zone (IZ) (Escherichia coli [7]): 21 mm
inhibition zone (IZ) (Bacillus spizizenii [8]): 14 mm
